In brackets after ≈: the same amount, converted by molar mass.
Experiments:
Assay type in all cases: functional
Staphylococcus aureus [1] = assay: Antibacterial activity against methicillin-sensitive Staphylococcus aureus NCTC 6571; conditions: Staphylococcus aureus, NCTC 6571; read-out: MIC
Method in brief: (§1)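 Broth microdilution in Mueller-Hinton broth. Samples were dissolved in sterile water to 200 µg mL-1 as the working solution and doubling dilutions were made across rows. Plates were incubated at 37 °C and inspected visually, with resazurin added as growth indicator. MIC reported in µg mL-1.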

Enterococcus faecalis = assay: Antibacterial activity against Streptococcus faecalis NCTC 775; conditions: Enterococcus faecalis, NCTC 775; read-out: MIC; method in brief: as §1
[2] = tested on: Mycolicibacterium fortuitum; assay: Antibacterial activity against Mycobacterium fortuitum NCTC 10394; method in brief: as §1
Aspergillus niger = assay: Antifungal activity against Aspergillus niger IMI 149007
Method in brief: (§2)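 Antifungal microdilution in Sabouraud broth. Test sample at 200 µg mL-1 working solution in sterile water was serially doubled down successive rows. Incubation was at 25 °C, followed by visual growth check and addition of resazurin indicator. Read-out is MIC in µg mL-1.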

Candida albicans = assay: Antifungal activity against Candida albicans NCPF 3179; conditions: Candida albicans; read-out: MIC; method in brief: as §2
Staphylococcus aureus [3] = assay: Antibacterial activity against methicillin-resistant Staphylococcus aureus clinical isolate 1
Method in brief: (§3)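 Broth microdilution MIC against clinical S. aureus isolates (incl. MRSA), run per NCCLS guidelines in 96-well plates. Test sample dissolved in sterile water to a 200 µg mL-1 working concentration, then doubling dilutions in Mueller-Hinton broth. Incubated at 37 °C, growth read visually plus resazurin indicator. MIC reported in µg/mL.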

Staphylococcus aureus [4] = assay: Antibacterial activity against methicillin-resistant Staphylococcus aureus clinical isolate 2; method in brief: as §3
Staphylococcus aureus [5] = assay: Antibacterial activity against methicillin-resistant Staphylococcus aureus clinical isolate 3; method in brief: as §3
Staphylococcus aureus [6] = assay: Antibacterial activity against methicillin-resistant Staphylococcus aureus clinical isolate 4; method in brief: as §3
Staphylococcus aureus [7] = assay: Antibacterial activity against methicillin-resistant Staphylococcus aureus clinical isolate 5; method in brief: as §3

Structure (SMILES) | MIC (Staphylococcus aureus [1]) | MIC (Enterococcus faecalis) | MIC [2] | MIC (Aspergillus niger) | MIC (Candida albicans) | MIC (Staphylococcus aureus [3]) | MIC (Staphylococcus aureus [4]) | MIC (Staphylococcus aureus [5]) | MIC (Staphylococcus aureus [6]) | MIC (Staphylococcus aureus [7])
CC(C)c1sc(NC(=O)c2cc(NC(=O)c3cc(NC=O)cn3C)cn2C)nc1C(=O)NCCCN(C)C | 5 µg/mL (≈ 9.21 µM) | 10 µg/mL (≈ 18.4 µM) | 19 µg/mL (≈ 35 µM) | 76 µg/mL (≈ 140 µM) | 76 µg/mL (≈ 140 µM) | – | – | – | – | –
COc1cccc(C(=O)Nc2cc(C(=O)Nc3cc(C(=O)Nc4cn(CCCN(C)C)cn4)n(C)c3)n(C)c2)c1 | > 50 µg/mL | > 50 µg/mL | > 50 µg/mL | > 50 µg/mL | > 50 µg/mL | – | – | – | – | –
COc1cccc(C(=N)Nc2cc(C(=O)Nc3cc(C(=O)Nc4cc(C(=O)NCCc5ccccn5)n(C)c4)n(C)c3)n(C)c2)c1 | 50 µg/mL (≈ 80.4 µM) | > 50 µg/mL | > 50 µg/mL | > 50 µg/mL | > 50 µg/mL | > 64 µg/mL | > 64 µg/mL | > 64 µg/mL | > 64 µg/mL | > 64 µg/mL
COc1cccc(C(=N)Nc2cc(C(=O)Nc3cc(C(=O)Nc4cn(CCCN(C)C)cn4)n(C)c3)n(C)c2)c1 | > 50 µg/mL | > 50 µg/mL | > 50 µg/mL | > 50 µg/mL | > 50 µg/mL | – | – | – | – | –
COc1cccc(C(=O)Nc2cc(C(=O)Nc3cc(C(=O)Nc4nc(C(=O)NCCCN(C)C)c(C(C)C)s4)n(C)c3)n(C)c2)c1 | 25 µg/mL (≈ 38.5 µM) | 25 µg/mL (≈ 38.5 µM) | > 50 µg/mL | > 50 µg/mL | > 50 µg/mL | 16 µg/mL (≈ 24.7 µM) | 32 µg/mL (≈ 49.3 µM) | 32 µg/mL (≈ 49.3 µM) | 32 µg/mL (≈ 49.3 µM) | 32 µg/mL (≈ 49.3 µM)
CC(C)CCc1sc(NC(=O)c2cc(NC(=O)c3cc(/C=C/c4ccc([N+](=O)[O-])cc4)cn3C)cn2C)nc1C(=O)NCCCN(C)C | > 50 µg/mL | > 50 µg/mL | > 50 µg/mL | > 50 µg/mL | > 50 µg/mL | > 64 µg/mL | > 64 µg/mL | > 64 µg/mL | > 64 µg/mL | > 64 µg/mL
CC(C)c1sc(NC(=O)c2cc(NC(=O)c3cc(NC(=O)c4cc5ccccc5cn4)cn3C)cn2C)nc1C(=O)NCCCN(C)C | 50 µg/mL (≈ 74.6 µM) | 50 µg/mL (≈ 74.6 µM) | 50 µg/mL (≈ 74.6 µM) | > 50 µg/mL | 50 µg/mL (≈ 74.6 µM) | – | – | – | – | –
CC(C)CCc1sc(NC(=O)c2cc(NC(=O)c3ccc(/C=C/c4cc5ccccc5nc4Cl)cc3)cn2C)nc1C(=O)NCCN1CCOCC1 | > 50 µg/mL | > 50 µg/mL | > 50 µg/mL | > 50 µg/mL | > 50 µg/mL | – | – | – | – | –
Cn1cc(NC(=O)c2cc(NC(=O)c3ccc(NC(=O)c4cnc5ccccc5c4)cc3)cn2C)cc1C(=O)NCCN1CCOCC1 | > 50 µg/mL | > 50 µg/mL | > 50 µg/mL | > 50 µg/mL | > 50 µg/mL | – | – | – | – | –
CC(C)CCc1sc(NC(=O)c2cc(NC(=O)c3ccc(/C=C/c4cnc5ccccc5c4)cc3)cn2C)nc1C(=O)NCCN1CCOCC1 | > 50 µg/mL | > 50 µg/mL | > 50 µg/mL | > 50 µg/mL | 50 µg/mL (≈ 70.8 µM) | – | – | – | – | –
CN(C)CCCNC(=O)c1cc(NC(=O)c2cc(NC(=O)c3cc(NC(=N)c4ccccc4)cn3C)cn2C)cn1C | 50 µg/mL (≈ 87.5 µM) | > 50 µg/mL | > 50 µg/mL | 50 µg/mL (≈ 87.5 µM) | > 50 µg/mL | – | – | – | – | –
CC(=N)Nc1cc(C(=O)Nc2cc(C(=O)Nc3nc(C(=O)NCCCN(C)C)c(CCC(C)C)s3)n(C)c2)n(C)c1 | > 50 µg/mL | > 50 µg/mL | > 50 µg/mL | > 50 µg/mL | 50 µg/mL (≈ 85.7 µM) | – | – | – | – | –
CC(C)n1cc(NC(=O)c2cc(NC(=O)c3ccc(Cl)c(Cl)n3)cn2C)cc1C(=O)Nc1cc(C(=O)NCCCN(C)C)n(C)c1 | 6 µg/mL (≈ 8.95 µM) | 50 µg/mL (≈ 74.6 µM) | > 50 µg/mL | 50 µg/mL (≈ 74.6 µM) | > 50 µg/mL | – | – | – | – | –
CC(C)CCc1sc(NC(=O)c2cc(NC(=O)c3ccc(/C=C/c4ccc5ccccc5c4)cc3)cn2C)nc1C(=O)NCCN1CCOCC1 | > 50 µg/mL | > 50 µg/mL | > 50 µg/mL | > 50 µg/mL | > 50 µg/mL | – | – | – | – | –
CN(C)CCCNC(=O)c1cc(NC(=O)c2cc(NC(=O)c3cc(NC(=O)c4ccc(Cl)c(Cl)n4)cn3C)cn2C)cn1C | > 50 µg/mL | > 50 µg/mL | > 50 µg/mL | 50 µg/mL (≈ 77.8 µM) | 25 µg/mL (≈ 38.9 µM) | – | – | – | – | –
COc1cccc(C(=O)Nc2ccc(C(=O)Nc3cc(C(=O)Nc4cc(C(=O)NCCN5CCOCC5)n(C)c4)n(C)c3)cc2)c1 | > 50 µg/mL | > 50 µg/mL | > 50 µg/mL | > 50 µg/mL | > 50 µg/mL | – | – | – | – | –
CC(=N)Nc1cc(C(=O)Nc2cc(C(=O)Nc3nc(C(=O)NCCCN(C)C)c(C(C)C)s3)n(C)c2)n(C)c1 | 50 µg/mL (≈ 90 µM) | 50 µg/mL (≈ 90 µM) | > 50 µg/mL | 50 µg/mL (≈ 90 µM) | > 50 µg/mL | – | – | – | – | –
CC(C)n1cc(NC(=O)c2cc(NC(=N)c3ccccc3)cn2C)cc1C(=O)Nc1cc(C(=O)NCCCN(C)C)n(C)c1 | 50 µg/mL (≈ 83.4 µM) | > 50 µg/mL | > 50 µg/mL | > 50 µg/mL | > 50 µg/mL | – | – | – | – | –
